Measurements as given in ChEMBL document CHEMBL1149247, “New COX-2/5-LOX inhibitors: apoptosis-inducing agents potentially useful in prostate cancer chemotherapy” (J Med Chem, 2004).
The source made the active and inactive calls. No cut-off for these calls is given here.

Tests used:
[1] = molecular target: Prostaglandin G/H synthase 1 (Homo sapiens, UniProt P23219); experiment: Inhibition of COX1 expressed in CHO cells assessed as inhibition of arachidonic acid-stimulated PGE2 production by enzyme immunoassay; assay type: functional, cell-based
[2] = molecular target: T1, Polyunsaturated fatty acid 5-lipoxygenase (Homo sapiens, UniProt P09917); experiment: Inhibition of 5LOX in human whole blood assessed as inhibition of calcium ionophore A 23187-stimulated 5HETE production by HPLC analysis; assay type: functional, tissue-based
T1 sequence (P09917 whole entry): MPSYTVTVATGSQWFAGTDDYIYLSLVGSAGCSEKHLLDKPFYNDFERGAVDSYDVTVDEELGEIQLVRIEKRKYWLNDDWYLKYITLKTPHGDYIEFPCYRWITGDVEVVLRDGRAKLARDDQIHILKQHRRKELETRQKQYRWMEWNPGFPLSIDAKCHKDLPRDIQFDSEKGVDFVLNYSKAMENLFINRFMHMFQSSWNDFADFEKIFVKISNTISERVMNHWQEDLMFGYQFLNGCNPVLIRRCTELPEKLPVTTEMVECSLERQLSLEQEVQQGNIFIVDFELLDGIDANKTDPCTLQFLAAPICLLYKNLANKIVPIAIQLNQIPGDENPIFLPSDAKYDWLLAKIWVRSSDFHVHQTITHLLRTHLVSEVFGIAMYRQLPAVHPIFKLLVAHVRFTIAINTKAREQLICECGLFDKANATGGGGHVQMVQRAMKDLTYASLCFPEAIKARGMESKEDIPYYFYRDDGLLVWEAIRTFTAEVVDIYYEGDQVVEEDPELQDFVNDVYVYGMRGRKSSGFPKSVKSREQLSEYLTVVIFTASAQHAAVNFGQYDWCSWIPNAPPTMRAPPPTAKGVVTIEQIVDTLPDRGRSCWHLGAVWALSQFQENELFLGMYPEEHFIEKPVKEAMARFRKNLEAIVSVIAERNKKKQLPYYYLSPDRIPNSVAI
How it was run: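 Heparinized human whole blood, 1 mL aliquots, preincubated 15 min at 37 °C with compound or DMSO vehicle; then stimulated with 40 μM A 23187 for 15 min at 37 °C. 5-HETE extracted into ethyl acetate, then HPLC on a C18 column, methanol/water/acetic acid 80:20:0.08, pH 6.0, UV at 234 nm. IC50 from n = 2.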

Homo sapiens = species: Homo sapiens; experiment: Selectivity for COX2 over COX1
How it was run: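 Ratio of COX-1 to COX-2 IC50s, each taken from PGE2 production in CHO cells transfected with COX-1 or with COX-2. Cells were seeded and, 18 h later, given fresh Ham's F12 with 10% fetal calf serum with or without compound. After 10 min they were stimulated with arachidonic acid, then for 10 min with calcium ionophore A 23187. Intracellular PGE2 was read by enzyme immunoassay, n = 2.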

[3] = molecular target: T2, Prostaglandin G/H synthase 2 (Homo sapiens, UniProt P35354); experiment: Inhibition of COX2 expressed in CHO cells assessed as inhibition of arachidonic acid-stimulated PGE2 production by enzyme immunoassay
T2 sequence (P35354 whole entry): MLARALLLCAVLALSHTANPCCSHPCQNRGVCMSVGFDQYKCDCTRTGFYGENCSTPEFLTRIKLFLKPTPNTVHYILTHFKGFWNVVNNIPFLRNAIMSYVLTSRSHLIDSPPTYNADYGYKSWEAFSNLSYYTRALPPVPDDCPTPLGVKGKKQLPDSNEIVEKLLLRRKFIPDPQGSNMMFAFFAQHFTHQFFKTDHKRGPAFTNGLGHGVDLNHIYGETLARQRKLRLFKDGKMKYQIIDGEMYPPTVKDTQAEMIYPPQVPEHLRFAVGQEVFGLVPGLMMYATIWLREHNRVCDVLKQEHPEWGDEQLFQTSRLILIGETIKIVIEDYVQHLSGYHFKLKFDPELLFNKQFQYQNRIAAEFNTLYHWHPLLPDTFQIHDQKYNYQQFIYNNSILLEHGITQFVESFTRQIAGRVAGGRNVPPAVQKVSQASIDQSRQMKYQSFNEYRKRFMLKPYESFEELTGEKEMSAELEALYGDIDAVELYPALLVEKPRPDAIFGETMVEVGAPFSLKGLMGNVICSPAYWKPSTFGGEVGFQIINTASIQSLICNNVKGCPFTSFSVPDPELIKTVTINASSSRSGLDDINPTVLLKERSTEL

PC-3 [4] = experiment: Cell cycle arrest in human PC3 cells by accumulation at subG1 phase at 50 uM after 72 hrs by FACS flow cytometry; assay type: functional
How it was run: (§1)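 LNCaP or PC 3 cells seeded in 6-well plates, synchronized 24 h in serum-free medium, treated 72 h with varying compound concentrations; trypsinized cells pooled with supernatants, pelleted, fixed in cold ethanol overnight at 4 °C, then 30 min in PBS with RNase and propidium iodide. FACScan flow cytometry quantified sub-G1 (sub-diploid), G1, S and G2-M fractions as percent of cells.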

LNCaP [5] = experiment: Cell cycle arrest in human LNCaP cells by accumulation at G2M phase at 10 uM after 72 hrs by FACS flow cytometry; assay type: functional; how it was run: as §1
LNCaP [6] = experiment: Cell cycle arrest in human LNCaP cells by accumulation at S phase at 50 uM after 72 hrs by FACS flow cytometry; assay type: functional; how it was run: as §1
PC-3 [7] = experiment: Cell cycle arrest in human PC3 cells by accumulation at G1 phase at 50 uM after 72 hrs by FACS flow cytometry; assay type: functional; how it was run: as §1
LNCaP [8] = experiment: Cell cycle arrest in human LNCaP cells by accumulation at G1 phase at 10 uM after 72 hrs by FACS flow cytometry; assay type: functional; how it was run: as §1
PC-3 [9] = experiment: Cell cycle arrest in human PC3 cells by accumulation at G2M phase at 50 uM after 72 hrs by FACS flow cytometry; assay type: functional; how it was run: as §1
LNCaP [10] = experiment: Cell cycle arrest in human LNCaP cells by accumulation at S phase at 10 uM after 72 hrs by FACS flow cytometry; assay type: functional; how it was run: as §1
LNCaP [11] = experiment: Cell cycle arrest in human LNCaP cells by accumulation at subG1 phase at 50 uM after 72 hrs by FACS flow cytometry; assay type: functional; how it was run: as §1
PC-3 [12] = experiment: Antiproliferative activity against androgen-independent human PC3 cells after 72 hrs by MTT test; assay type: functional, cell-based; conditions: PC-3, 72 h
How it was run: (§2)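 Prostate carcinoma cells kept at 37 °C, 5% CO2 in RPMI 1640 with 10% fetal calf serum; seeded 1.8 × 10⁴ (PC 3) or 5.0 × 10⁴ (LNCaP) cells/well, grown 3 days, serum-starved 24 h for synchronization, then exposed 72 h to compounds in medium (<0.1% DMSO); growth read by colorimetric MTT. Mean of at least four independent determinations; single-dose lines at 100 μM.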

LNCaP [13] = experiment: Cell cycle arrest in human LNCaP cells by accumulation at G2M phase at 50 uM after 72 hrs by FACS flow cytometry; assay type: functional; how it was run: as §1
PC-3 [14] = experiment: Cell cycle arrest in human PC3 cells by accumulation at S phase at 50 uM after 72 hrs by FACS flow cytometry; assay type: functional; how it was run: as §1
LNCaP [15] = experiment: Cell cycle arrest in human LNCaP cells by accumulation at subG1 phase at 10 uM after 72 hrs by FACS flow cytometry; assay type: functional; how it was run: as §1
LNCaP [16] = experiment: Antiproliferative activity against androgen-sensitive human LNCaP cells after 72 hrs by MTT test; assay type: functional, cell-based; how it was run: as §2
LNCaP [17] = experiment: Cell cycle arrest in human LNCaP cells by accumulation at G1 phase at 50 uM after 72 hrs by FACS flow cytometry; assay type: functional; how it was run: as §1
LNCaP [18] = experiment: Antiproliferative activity against androgen-sensitive human LNCaP cells at 100 uM after 72 hrs by MTT test; assay type: functional; how it was run: as §2
PC-3 [19] = experiment: Antiproliferative activity against androgen-independent human PC3 cells at 100 uM after 72 hrs by MTT test; assay type: functional; how it was run: as §2
LNCaP [20] = experiment: Cell cycle arrest in human LNCaP cells assessed as induction of G1 block at 100 uM by FACS flow cytometry; assay type: functional, cell-based; how it was run: as §1

Chain of Prostaglandin G/H synthase 1 (P23219 whole entry): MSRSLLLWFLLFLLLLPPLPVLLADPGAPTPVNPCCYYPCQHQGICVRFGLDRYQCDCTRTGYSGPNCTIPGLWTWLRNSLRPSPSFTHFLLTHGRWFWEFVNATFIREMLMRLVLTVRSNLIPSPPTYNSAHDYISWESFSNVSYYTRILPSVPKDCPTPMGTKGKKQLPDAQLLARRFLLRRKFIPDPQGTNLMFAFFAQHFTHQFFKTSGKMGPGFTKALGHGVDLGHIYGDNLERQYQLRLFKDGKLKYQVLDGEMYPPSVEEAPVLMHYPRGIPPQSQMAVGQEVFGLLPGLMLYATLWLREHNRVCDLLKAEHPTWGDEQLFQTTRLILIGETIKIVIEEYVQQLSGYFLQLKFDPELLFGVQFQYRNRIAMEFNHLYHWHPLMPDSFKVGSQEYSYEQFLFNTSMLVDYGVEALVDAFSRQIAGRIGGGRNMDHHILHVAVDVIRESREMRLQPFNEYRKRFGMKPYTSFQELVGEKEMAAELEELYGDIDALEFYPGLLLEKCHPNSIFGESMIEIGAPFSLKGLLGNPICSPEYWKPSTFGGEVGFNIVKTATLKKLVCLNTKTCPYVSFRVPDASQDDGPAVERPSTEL

Structure (SMILES)	IC50 [1] [nM]	IC50 [2] [nM]	Selectivity ratio (Homo sapiens)	IC50 [3] [nM]	Activity (LNCaP [5]) [%]	Activity (LNCaP [8]) [%]	Activity (LNCaP [10]) [%]	Activity (LNCaP [15]) [%]	Activity (LNCaP [18]) [%]	Activity (PC-3 [19]) [%]	further results
COc1cc(OCc2cc(-c3ccccc3)n(-c3ccc(S(C)(=O)=O)cc3)n2)cc(OC)c1OC	17600	> 10000	78	220							
CS(=O)(=O)c1ccc(-n2nc(COc3ccc4c(c3)OCO4)cc2-c2ccccc2)cc1	15800	> 10000	35	450							
COc1cc(OC)cc(OCc2cc(-c3ccccc3)n(-c3ccc(S(C)(=O)=O)cc3)n2)c1	25100	> 10000	29	870							
Cc1ccc(-c2cc(C(F)(F)F)nn2-c2ccc(S(N)(=O)=O)cc2)cc1 [CELECOXIB]		> 10000			11.3	75.7	9	3.9			Activity (PC-3 [4]): 2.4%; Activity (LNCaP [6]): 6.9%; Activity (PC-3 [7]): 68.5%; Activity (PC-3 [9]): 23.5%; Activity (LNCaP [11]): 4%; IC50 (PC-3 [12]): 47000 nM; Activity (LNCaP [13]): 11.1%; Activity (PC-3 [14]): 5.8%; IC50 (LNCaP [16]): 50400 nM; Activity (LNCaP [17]): 78%
CS(=O)(=O)c1ccc(-n2nc(COc3cccc(N4CCOCC4)c3)cc2-c2ccccc2)cc1	38100	> 10000	41	920							
COC1(c2cc(F)cc(OCc3cc(-c4ccccc4)n(-c4ccc(C)c(C)c4)n3)c2)CCOCC1		760		410	15	69.5	11.5	3.9	26		IC50 (PC-3 [12]): 55000 nM
COC1(c2cc(F)cc(OCc3cc(-c4ccccc4)n(-c4ccc(Cl)cc4)n3)c2)CCOCC1	1810	830	2	930	11.1	75.5	11.1	2.5	0	0	
COC1(c2cc(F)cc(OCc3cc(-c4ccccc4)n(-c4ccccc4)n3)c2)CCOCC1	7140	570	12	610	13.9	72.9	10.6	3	0	0	
COc1ccc(OCc2cc(-c3ccccc3)n(-c3ccc(S(C)(=O)=O)cc3)n2)cc1OC	> 100000	> 10000	> 142	700							
COc1ccc(-n2nc(COc3cc(F)cc(C4(OC)CCOCC4)c3)cc2-c2ccccc2)cc1	36	770	< 1	300	17	69	11.4	2.8			
CCOc1cccc(OCc2cc(-c3ccccc3)n(-c3ccc(S(C)(=O)=O)cc3)n2)c1	> 100000	> 10000	> 112	900							
COC1(c2cc(F)cc(OCc3cc(-c4ccccc4)n(-c4ccc(OC(F)(F)F)cc4)n3)c2)CCOCC1		850		820	11	74.7	10.6	3.6	0	0	
COC1(c2cc(F)cc(OCc3cc(-c4ccccc4)n(-c4ccc(C)cc4)n3)c2)CCOCC1	1560	720	1	930	14.6	71.3	10.7	3.5	18	0	
CS(=O)(=O)c1ccc(-n2nc(COc3cc(F)cc(C#N)c3)cc2-c2ccccc2)cc1	99600	> 10000	176	570							
COc1cc(F)cc(OCc2cc(-c3ccccc3)n(-c3ccc(S(C)(=O)=O)cc3)n2)c1	44300	> 10000	142	310							
CS(=O)(=O)c1ccc(-n2nc(COc3cccc([N+](=O)[O-])c3)cc2-c2ccccc2)cc1	> 100000	> 10000	> 134	740							
CS(=O)(=O)c1ccc(C2=C(c3ccccc3)C(=O)OC2)cc1 [ROFECOXIB]					15.2	69.4	11.4	4	0	15	Activity (LNCaP [20]): inactive
COC1(c2cc(F)cc(OCc3cc(-c4ccccc4)n(-c4ccc(Cl)c(Cl)c4)n3)c2)CCOCC1		800		700	15.5	68.2	11.5	4.6	32	21	
COC1(c2cc(F)cc(OCc3ccc4c(ccc(=O)n4C)c3)c2)CCOCC1 [ZD-2138]	> 100000	83		> 100000							
COC1(c2cc(F)cc(OCc3cc(-c4ccccc4)n(-c4ccc(F)cc4)n3)c2)CCOCC1	1130	480	1	960	15.3	71.3	9.7	4	3	7	
